# The other results are listed elsewhere or left out. Unmarked numbers belong to inactive results. The source made the active and inactive calls.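 The calls were made as follows, unless noted: active = mean activation over triplicate wells above the hit cutoff derived from the earlier primary screen (cut at about 11% in these data); inactive = the rest.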
# Assays:
# [1] = biological target: Oxysterols receptor LXR-beta (Homo sapiens) (UniProt P55055); experiment: LXR agonists, Gal4 luciferase reporter, confirmation, counter-screen for hcDAF-12 agonist project, cell-based, luminescence, HEK293, H. contortus campaign (AID 743027;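 active = mean percent activation of the reporter above a cutoff set as the average over tested compounds plus their standard deviation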); conditions: HEK293 Gal4-LXR tk-luc reporter, 24 h, at 6.8 µM, hits give high values, normalized: DMSO 0%, positive control 100%
# Oxysterols receptor LXR-beta (Homo sapiens), sequence (P55055 whole entry, looked up, the tested form may be a part): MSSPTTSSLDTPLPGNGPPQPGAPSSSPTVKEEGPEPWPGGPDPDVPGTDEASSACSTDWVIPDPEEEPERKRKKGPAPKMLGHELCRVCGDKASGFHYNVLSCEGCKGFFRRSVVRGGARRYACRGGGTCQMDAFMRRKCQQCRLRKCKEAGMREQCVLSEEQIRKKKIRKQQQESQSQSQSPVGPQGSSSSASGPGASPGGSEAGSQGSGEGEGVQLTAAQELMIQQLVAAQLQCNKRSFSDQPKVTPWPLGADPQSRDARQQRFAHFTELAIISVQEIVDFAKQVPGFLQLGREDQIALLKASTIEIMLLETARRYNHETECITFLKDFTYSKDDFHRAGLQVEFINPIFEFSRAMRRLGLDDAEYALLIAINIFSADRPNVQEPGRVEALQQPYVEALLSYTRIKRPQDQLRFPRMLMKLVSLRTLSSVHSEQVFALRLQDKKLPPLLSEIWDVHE
# Method in brief: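 material = Gal4-LXR and tk-luc reporter transfected HEK293 cells | benchmarks = DMSO low control, positive-control high control | compound dosing = one nominal 6.8 µM dose, 0.68% DMSO | repeats = three replicates per compound | times = 24 h compound exposure at 37 °C, 5% CO2 | detection = One-Glo luciferase luminescence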
# [2] = test system: Nuclear hormone receptor DAF-12 (Haemonchus contortus); experiment: H. contortus DAF-12 receptor agonists, confirmation, cell-based, luminescence, HEK293, lit1-tk-luc, triplicate (AID 743032;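 active = mean activation across triplicate tests above the threshold derived from the earlier primary screen, cut at about 5.5% in these data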;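 also: 0% = DMSO only wells and 100% = 3 µM Δ7-dafachronic acid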); conditions: HEK293 hcDAF-12 lit1-tk-luc reporter, at 6.8 µM, hits give high values, % of Δ7-dafachronic acid response
# [3] = biological target: Galanin receptor type 2 (Homo sapiens) (UniProt O43603); experiment: GALR2 antagonists, retest of hits, confirmation, cell-based (AID 866; in the data active = inhibition above about 27%;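 also: cells stimulated with galanin at about its EC80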); conditions: GALR2-expressing cells, antagonist mode, at 4 µM, hits give high values
# Galanin receptor type 2 (Homo sapiens), sequence (O43603 whole entry, looked up): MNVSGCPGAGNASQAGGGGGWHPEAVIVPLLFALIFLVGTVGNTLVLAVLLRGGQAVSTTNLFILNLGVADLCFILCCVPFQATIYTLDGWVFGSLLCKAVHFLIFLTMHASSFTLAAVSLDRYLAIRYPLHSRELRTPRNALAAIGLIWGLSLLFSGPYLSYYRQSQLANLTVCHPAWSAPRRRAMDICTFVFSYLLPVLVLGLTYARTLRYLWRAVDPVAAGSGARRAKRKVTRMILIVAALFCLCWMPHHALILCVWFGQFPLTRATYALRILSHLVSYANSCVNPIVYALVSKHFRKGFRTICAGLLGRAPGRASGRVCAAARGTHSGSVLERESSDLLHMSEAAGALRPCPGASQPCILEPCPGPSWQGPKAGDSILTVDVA
# [4] = inhibitors of NFAT-driven beta-lactamase reporter, confirmation, counter-screen for GALR2 antagonist project, CHO NFAT-bla cells, FRET readout (AID 867;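 active = inhibition above the mean inhibition across tested compounds plus 3 SD, cut at about 27% in these data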;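 also: 0% = 500 nM thapsigargin stimulated wells and 100% = unstimulated BSA only wells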); conditions: thapsigargin-stimulated, at 4.2 µM, hits give high values
# [5] = test system: DAF-12 nuclear receptor (Heterodera glycines), GAL4-LBD fusion; experiment: H. glycines DAF-12 receptor agonists, confirmation, cell-based, luminescence, HEK293, GAL4-LBD fusion (AID 743050); conditions: HEK293 GAL4-hgDAF12 luciferase reporter, agonist mode; at 6.8 µM; hits give high values; percent of butyrate response;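 also: 0% = DMSO low control and 100% = 2 mM sodium butyrate high control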
# [6] = biological target: Oxysterols receptor LXR-beta (Homo sapiens) (UniProt P55055); experiment: LXR agonists, Gal4 luciferase reporter, confirmation, counter-screen for hgDAF-12 agonist project, cell-based, luminescence, HEK293, H. glycines campaign (AID 743051;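 active = mean activation of the triplicate above a set limit carried over from the primary screen, none filed active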); conditions: 24 h, at 6.8 µM, hits give high values
# Method in brief: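 System: Gal4-LXR luciferase reporter HEK293 cells / Compound: single nominal test compound dose of 6.8 µM / Times: 24 h exposure, 37 °C / Technique: One-Glo luminescence after 15 min / Read-out basis: % activation versus DMSO and positive controls / Benchmarks: DMSO low control, 0.68% final / Replication: n 3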
smiles,measurement,setting,value
CC(C)(C)OC(=O)N/N=C/c1ccc(C(=O)O)cc1,activation,[1],-0.15%
same,activation,[2],0.76%
Cc1ccccc1Nc1nnc(SCC(=O)c2cc3ccccc3o2)s1,activation,[1],-0.11%
same,activation,[2],1.9%
Cc1ccc(OCc2nc3ccccc3n2C)cc1,activation,[1],1.32%
same,activation,[2],5.18%
NC(=O)Nc1ccccc1C(=O)NCCc1ccccc1,activation,[1],0.34%
same,activation,[2],4.12%
Cn1c(-c2ccco2)nc2cc3ccccc3cc21,inhibition,[3],32.7% (active)
same,inhibition,[4],15.4%
CSc1ccc(/C=N/NC(=O)c2cccc(Cl)c2)cc1,activation,[5],14.8% (active)
same,activation,[6],0.56%
COc1ccc(/C=C/C(=O)Nc2ccc(C34CC5CC(CC(O)(C5)C3)C4)cc2)cc1OC,inhibition,[3],43.6% (active)
same,inhibition,[4],21.4%
c1ccc(-c2nnc(SCc3nc4ccccc4[nH]3)o2)cc1,inhibition,[3],13.7%
same,inhibition,[4],5.82%
Cc1ccc(NC(=O)c2ccco2)cc1,activation,[5],11.2% (active)
same,activation,[6],0.49%
CCOc1ccc(OCc2cccc(C(=O)N(CC)CC)c2)cc1,activation,[5],19.5% (active)
same,activation,[6],0.78%
Cc1cccc(NC(=O)/C=C/c2ccc3c(c2)OCO3)n1,activation,[5],18.1% (active)
same,activation,[6],0.84%
COc1ccc(CNC(=O)COc2ccccc2C(=O)c2cnn(-c3ccccc3)c2)cc1OC,activation,[5],10.3%
same,activation,[6],0.65%
COc1ccc(C)cc1NC(=O)c1[nH]c(C)c(C(C)=O)c1C,inhibition,[3],22.8%
same,inhibition,[4],4.72%
CC(=O)c1ccccc1NC(=O)COC(=O)C1COc2ccccc2O1 (stereo not drawn),activation,[5],-0.02%
same,activation,[6],0.04%
Fc1ccc2[nH]c3c(N4CCN(Cc5ccc6c(c5)OCO6)CC4)ncnc3c2c1,inhibition,[3],50.2% (active)
same,inhibition,[4],24.3%
Cc1cccc(N(CC(=O)Nc2ccc(-c3nc4ccc(C)cc4s3)cc2)S(C)(=O)=O)c1,activation,[5],19.8% (active)
same,activation,[6],0.65%
N#CC1(Nc2ccc(-c3ccc(Cl)cc3)cc2)CCCC1,activation,[5],8.29%
same,activation,[6],0.34%
CC(C)(C)c1csc(NC2=NS(=O)(=O)c3ccccc32)n1,activation,[5],15.4% (active)
same,activation,[6],0.75%
Cc1cc(-c2n[nH]c(=S)n2/N=C/C(Br)=C/c2ccccc2)n[nH]1,inhibition,[3],44.1% (active)
same,inhibition,[4],20.9%
O=[N+]([O-])c1ccc2c(c1)Nc1nc3ccccc3nc1N2,activation,[5],25.8% (active)
same,activation,[6],1.35%
O=C(CNC(=O)OCc1ccccc1)Oc1cc2oc(=O)cc(-c3ccccc3)c2cc1Cl,inhibition,[3],33.2% (active)
same,inhibition,[4],37% (active)
Cn1c(-c2ccc(C(=O)c3ccccc3)s2)nc2ccccc21,activation,[5],17.6% (active)
same,activation,[6],0.88%
COCC(C)NC(=O)c1ccc(Cl)c(Cl)c1 (stereo not drawn),inhibition,[3],10.6%
same,inhibition,[4],4.96%
O=C(Nc1ccc2ccccc2c1[N+](=O)[O-])c1ccccc1,activation,[5],17.7% (active)
same,activation,[6],0.89%
Cc1cnc(C(=O)N2CCCC(C(=O)c3ccc(C(F)(F)F)cc3)C2)cn1 (stereo not drawn),activation,[5],4.5%
same,activation,[6],0.17%
Fc1ccccc1-c1cc2cc3c(cc2cn1)OCO3,activation,[5],18.4% (active)
same,activation,[6],0.79%
CC(=O)c1cc(C#N)c(SCC(=O)C(C)(C)C)nc1C,activation,[5],14.8% (active)
same,activation,[6],0.48%
Cc1ccc2nc(-c3ccc(SCC(=O)Nc4cc(C)on4)nc3)[nH]c2c1,activation,[5],15.6% (active)
same,activation,[6],0.54%
CNS(=O)(=O)c1ccc(NC(=O)Nc2ccc3c(c2)OCO3)cc1,activation,[5],13.2% (active)
same,activation,[6],0.5%
CC(C)c1cc(C(N)=O)c(NC(=O)c2cccc(COc3ccc(Br)cc3)c2)s1,activation,[5],14% (active)
same,activation,[6],0.51%
FC(F)(F)c1cnc(Oc2ccccc2-c2nnc(-c3ccc(Cl)cc3)o2)c(Cl)c1,inhibition,[3],3.44%
same,inhibition,[4],8.76%
O=C(NCCc1c[nH]c2ccccc12)c1cc2ccccc2oc1=O,activation,[5],13.4% (active)
same,activation,[6],0.56%
COc1cccc(/C=C/C(=O)Nc2ccc3c(c2)OCCO3)c1,activation,[5],12.4% (active)
same,activation,[6],0.69%
O=C(CSC(=S)N1CCCCC1)c1c(F)cccc1F,activation,[5],13.4% (active)
same,activation,[6],0.64%
O=C(c1cnn2ccccc12)N1CCc2ccccc21,activation,[5],13.2% (active)
same,activation,[6],0.43%
O=C(NC1CCC1)c1ccc(C#CC2CC2)cn1,activation,[5],13.4% (active)
same,activation,[6],0.57%
Oc1cccc2cc(-c3ccncc3)cnc12,activation,[5],5.92%
same,activation,[6],0.18%
O=C(/C=C/Sc1ncn[nH]1)c1ccc(Cl)cc1,inhibition,[3],50.7% (active)
same,inhibition,[4],17%
N/C(=N\OC(=O)CCC1CCCCC1)c1ccccn1,activation,[5],12.3% (active)
same,activation,[6],0.49%
